Compound activity: PubChem BioAssay, Sanford-Burnham Center for Chemical Genomics
Apaf-1 inh – blocks human Apaf-1 apoptosome activity. O14727. reconstituted apoptosome caspase-3 activity, DEVD-Rh110 fluorescence. inhibition, % at 20 µM. 330,000 compounds, 0.71% hits. AID 489030; active = inhibition of at least 40% at 20 µM
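Material: reconstituted apoptosome with Apaf-1, cytochrome c, caspase-9, procaspase-3, dATP; medium: pH 7.5 Hepes buffer with CHAPS, BSA, DTT; also added: cytochrome c and DEVD-Rh110 substrate; timing: 30 min plus 50 min, RT; signal: Rh110 fluorescence intensity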
SENP8 block-1 – blocks the human protease SENP8. purified SENP8, Z-RLRGG-aminoluciferin cleavage, luminescence. Q96LD8. 330,000 compounds, 1.2% hits. inhibition, % at 10 µM; in the data active = inhibition above about 50%
SENP7 block – SENP7 protease inhibition; AID 434973; Q9BQF6; 330,000 compounds, 1.5% hits; recombinant SENP7, Z-RLRGG-aminoluciferin luminescence, 40 min; inhibition, % at 5 µM;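 active = inhibition above about 50% at the single test dose, limit read from the data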
UBC13 inh – blocks human UBC13 polyubiquitin chain formation | P61088 | TR-FRET | inhibition, % at 20 µM | 330,000 compounds, 0.47% hits; in the data active = inhibition above about 45%, passing the limit was not always enough
SENP8 block-2 – SENP8 (human) protease inhibition | Q96LD8 | inhibition, % at 20 µM | recombinant SENP8, Nedd8 substrate fluorescence | 360,000 compounds, 0.64% hits; in the data active = inhibition mostly above about 40%, no sharp cut-off; inactive = mostly below about 27%
SENP6 block – blocks the human protease SENP6; Q9GZR1; Recombinant SENP6 catalytic domain, aminoluciferin luminescence; inhibition, % at 10 µM; 330,000 compounds, 1.8% hits; AID 2599;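 active = inhibition above about 50% at the single tested dose, limit read from the data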
SENP8 confirm – human SENP8 inhibition, confirmed | 6,200 compounds, 40% hits | AID 488912 | shares compounds with SENP7 block | inhibition, % at 12.5 µM | Recombinant SENP8, Z-RLRGG-aminoluciferin luminescence, 60 min;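 active = mean inhibition across replicates above about 50%, limit read from the data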
SENP6 confirm – human SENP6 inhibition, confirmed; 6,200 compounds, 58% hits; recombinant SENP6, Z-RLRGG-aminoluciferin luminescence; inhibition, % at 12.5 µM; shares compounds with SENP7 block
SENP7 conf – human SENP7 inhibition, confirmed; shares compounds with SENP7 block; recombinant SENP7, Z-RLRGG-aminoluciferin luminescence, 40 min; inhibition, % at 12.5 µM; 6,200 compounds, 69% hits; AID 488917
Casp3 SENP sel – caspase-3 inhibition (SENP selectivity assay) | shares compounds with SENP7 block | purified caspase-3, Z-DEVD-aminoluciferin luminescence, 60 min | inhibition, % at 12.5 µM | 6,200 compounds, 60% hits;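 active = mean inhibition above about 50%, limit read from the data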
Luc interf – interferes with luciferase luminescence in SENP counter-screen | shares compounds with SENP7 block | Pre-incubated SENP8/Z-RLRGG-aminoluciferin, luciferase luminescence interference | inhibition, % at 12.5 µM | 6,200 compounds, 39% hits | AID 488919;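 active = mean inhibition above about 50% when retested at one dose, limit read from the data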
Of the large screens only hits and unclear results are named; the others gave an inactive call (follow-up assays come after a bar, where shown). A selection: hits, their analogues and other compounds. The true share with any hit is near 3.1%.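 Rule for the calls, unless noted: active = mean inhibition above about 50% in the one-dose retest (limit read from the data); inactive = the rest.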

S=c1nc(-c2ccccc2)oc2c1CCCC2	SENP8 block-1 75, SENP7 block 88, SENP6 block 92 | SENP8 confirm inactive | SENP6 confirm inactive | SENP7 conf 63 | Casp3 SENP sel inactive | Luc interf 54
Nc1nc2cc(Cl)ccc2cc1C(=O)NCCCc1ccccc1	none (no result: Apaf-1 inh, SENP8 block-1, SENP7 block, UBC13 inh, SENP6 block)
C=C(Cl)COc1ccc2c(CC)cc(=O)oc2c1	SENP7 block 57 | SENP8 confirm inactive | SENP6 confirm inactive | SENP7 conf inactive | Casp3 SENP sel inactive | Luc interf inactive
COc1ccc(NC(=O)/C(C#N)=C/c2ccc(Br)o2)cc1	SENP7 block 66 | SENP8 confirm inactive | SENP6 confirm inactive | SENP7 conf inactive | Casp3 SENP sel inactive | Luc interf inactive
C[C@@H]1CN([C@H](C)CO)C(=O)CCCn2cc(nn2)CO[C@H]1CN(C)S(=O)(=O)c1cccc(C#N)c1	none (no result: Apaf-1 inh, SENP8 block-1, SENP7 block, UBC13 inh, SENP6 block)
CCOC(=O)c1sc(=NC(=O)c2ccccc2)n(C)c1C	SENP7 block 53.5 | SENP8 confirm inactive | SENP6 confirm inactive | SENP7 conf inactive | Casp3 SENP sel inactive | Luc interf inactive
NC(=O)COC(=O)c1ccccc1Nc1ccc(SC(F)F)cc1	SENP6 block 64 | SENP8 confirm 61 | SENP6 confirm 60 | SENP7 conf 77 | Casp3 SENP sel inactive | Luc interf 69
COc1ccc(-c2nc(NCCN(C)C)nc3ccsc23)c(C)c1	none (no result: Apaf-1 inh, SENP8 block-1, SENP7 block, UBC13 inh, SENP6 block)
COc1cc(/C=N/Nc2nc3ccccc3s2)cc([N+](=O)[O-])c1O	SENP8 block-1 58, SENP8 block-2 42 | SENP8 confirm inactive | SENP6 confirm inactive | SENP7 conf inactive | Casp3 SENP sel inactive | Luc interf inactive
CC(C)=CCC[C@H](C)CC1Cc2[nH]c(=S)[nH]c(=O)c2C(c2ccc(Cl)cc2)O1 (stereo partly drawn)	none (no result: Apaf-1 inh, SENP8 block-1, SENP7 block, UBC13 inh, SENP6 block)
COC(=O)[C@]12CCCCC=C1N(Cc1cccc3ccccc13)C(=O)[C@H](CC(=O)NCCC(C)C)C2	none (no result: Apaf-1 inh, SENP8 block-1, SENP7 block, UBC13 inh, SENP6 block)
Clc1ccc(-c2cn3c(n2)-c2ccccc2C3)cc1Cl	SENP8 block-1 93, SENP7 block 98, SENP6 block 94 | SENP8 confirm inactive | SENP6 confirm 84 | SENP7 conf 94 | Casp3 SENP sel 80 | Luc interf inactive
Cc1ccc(F)c(S(=O)(=O)NC(=O)C2(C)CCN2C(=O)Cc2ccsc2)c1 (stereo not drawn)	none (no result: Apaf-1 inh, SENP8 block-1, SENP7 block, UBC13 inh, SENP6 block)
Clc1ccc(OCc2cc(-c3ccccc3)no2)c(Cl)c1	SENP8 block-1 81.5, SENP6 block 83.8 | SENP8 confirm inactive | SENP6 confirm inactive | SENP7 conf inactive | Casp3 SENP sel inactive | Luc interf inactive
c1ccc(-c2nc3ccccc3[nH]2)cc1	SENP8 block-1 71, SENP7 block 76, SENP6 block 76 | SENP8 confirm 73 | SENP6 confirm 66 | SENP7 conf 90 | Casp3 SENP sel 84 | Luc interf 69
COC(=O)C[C@H]1C=C[C@H](NC(=O)c2cccc(F)c2)[C@@H](CO)O1	none (no result: Apaf-1 inh, SENP8 block-1, SENP7 block, UBC13 inh, SENP6 block)
CCC(=C(c1ccc(O)cc1)c1ccc(OCCN(C)C)cc1)c1ccccc1	none (no result: Apaf-1 inh, SENP8 block-1, SENP7 block, UBC13 inh, SENP6 block)
CC(C)C[C@@H](CN1CCC[C@H]1CN1C(=O)C(=O)NC[C@@H]1Cc1ccccc1)N1C[C@H](Cc2ccccc2)N(CC2CCCCC2)C(=O)C1=O	none (no result: Apaf-1 inh, SENP8 block-1, SENP7 block, UBC13 inh, SENP6 block)
O=c1cccc(-c2ccc3ccccc3c2)o1	none (no result: Apaf-1 inh, SENP8 block-1, SENP7 block, UBC13 inh, SENP6 block)
CCOC(=O)Cc1csc(NC(=O)c2cc3ccccc3o2)n1	none
Cc1cccc(C(=O)NNC(=O)c2cccc(C)c2)c1	none
C/C=C/c1cccc(-c2nc(C(=O)NC3Cc4ccccc4C3)cc3c2[C@@H](CCO)N(C(C)=O)C3)c1	none (no result: Apaf-1 inh, SENP8 block-1, SENP7 block, UBC13 inh, SENP6 block)
O=C1/C(=C/c2cccs2)SC(=S)N1c1ccccc1	none
O=C1NC(=O)/C(=C\c2ccc(Br)o2)S1	SENP6 block 55 | SENP8 confirm 56 | SENP6 confirm 51 | SENP7 conf 62 | Casp3 SENP sel 52 | Luc interf inactive
CCCCCCCCN1C(=O)[C@H](CC(=O)N2CCN(C(=O)C3CC3)CC2)C[C@@]2(C(=O)OCC)CCCC=C12	none (no result: Apaf-1 inh, SENP8 block-1, SENP7 block, UBC13 inh, SENP6 block)
O=C(NC(=S)Nc1ccc(S(=O)(=O)Nc2nccs2)cc1)c1ccc(F)cc1	SENP6 block 64 | SENP8 confirm inactive | SENP6 confirm inactive | SENP7 conf 66 | Casp3 SENP sel inactive | Luc interf 52
Cc1cc(O)c(C=Nc2ccc(N3CCOCC3)cc2)c(C)c1Cl	SENP7 block 82, SENP6 block 57 | SENP8 confirm inactive | SENP6 confirm inactive | SENP7 conf inactive | Casp3 SENP sel inactive | Luc interf inactive
O=C(O)c1ccc(-c2nc(-c3ccc(Cl)cc3Cl)cs2)cc1	SENP6 block 60 | SENP8 confirm inactive | SENP6 confirm inactive | SENP7 conf inactive | Casp3 SENP sel inactive | Luc interf inactive
O=C(COC(=O)c1ccccc1SCC(=O)NC1CCS(=O)(=O)C1)NC1CCS(=O)(=O)C1 (stereo not drawn)	none
O=C(Nc1c(-c2ccccc2)[nH][nH]c1=O)c1ccccc1	none (no result: Apaf-1 inh, SENP8 block-1, SENP7 block, UBC13 inh, SENP6 block)
COc1cccc(-c2nc3ccc(O)cc3c(=O)o2)c1	SENP8 block-1 73.7, SENP7 block 87.1, SENP6 block 88.6 | SENP8 confirm inactive | SENP6 confirm 80.8 | SENP7 conf 96.3 | Casp3 SENP sel 80.0 | Luc interf 87.1
CCCCC(=O)N(C)c1c(CC)nc2c(OCc3ccccc3C)cccn12	none (no result: Apaf-1 inh, SENP8 block-1, SENP7 block, UBC13 inh, SENP6 block)
COc1ccccc1Oc1ccc(N/C=C/C(=O)c2ccco2)cc1	SENP8 block-1 55, SENP7 block 57, SENP6 block 85 | SENP8 confirm 88 | SENP6 confirm 89 | SENP7 conf 100 | Casp3 SENP sel 81 | Luc interf 76
CCn1ccc(C(=O)Nc2ccc3c(c2)CCC3)n1	SENP7 block 59 | SENP8 confirm inactive | SENP6 confirm inactive | SENP7 conf 81 | Casp3 SENP sel 65 | Luc interf 57
O=C(Nc1ccc2ccccc2c1)c1cccc([N+](=O)[O-])c1	none
COc1ccc(CN2C(=O)C(CC(=O)NC3CCCC3)CC(C(=O)N3CCOCC3)=C2C)cc1 (stereo not drawn)	none (no result: Apaf-1 inh, SENP8 block-1, SENP7 block, UBC13 inh, SENP6 block)
CC(=O)Nc1cccc(-c2ccnc3c2CC(C)(C(=O)Nc2cccnc2)O3)c1 (stereo not drawn)	none (no result: Apaf-1 inh, SENP8 block-1, SENP7 block, UBC13 inh, SENP6 block)
